Shown is part of a subset that was picked to be rich in hits.
YB-1 expression: YB-1 expression inhibition; U2OS, qRT-PCR YB-1 vs CDIP delta delta Cp, 16 h; active compounds read high; zero = DMSO, each unit about twofold; delta delta Cp (YB-1 minus CDIP) (test concentration not listed); 0.37% of 30,000 active;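 active = delta delta Cp rounded down to an integer at or above 3, about 3 SD of DMSO wells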;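 also: higher means less YB-1 transcript or more CDIP transcript relative to DMSO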
INS-1E rescue: preserves ATP levels in cytokine-treated INS-1E cells; INS-1E cytokine-induced death, ATP luminescence, 48 h; normalised: neutral wells 0, positive control 100; 0.1% of 20,000 active; protection from cytokine-induced ATP loss, % at 10 µM;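 active = mean replicate protection from cytokine-induced ATP loss at least 50% and at least 75% of replicates each reaching 50%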
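Assay system: INS-1E rat cells / Quantity: 8000 cells per well / Medium: RPMI without phenol red, 5% FBS / Probe or stimulus: three-cytokine cocktail (IFN-γ, TNF-α, IL-1β) / Dosing: one compound concentration, pin transfer / Timing: 48 h co-treatment, 10 min post-lysis read / Technique: CellTiter-Glo luminescence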
T cruzi HTS: inhibitors of intracellular Trypanosoma cruzi | 4.9% of 22,000 active | activity score (inhibition), % at 5.01 µM | intracellular Trypanosoma cruzi in host cells, plate reader; in the data active = activity score above about 55%;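 also: parasites and compound incubated about four days before reading; 0% = median of neutral control wells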
Starred values were filed as active, the others as inactive; . = no result shown.

SMILES	YB-1 expression	INS-1E rescue	T cruzi HTS
C[C@@H]1CN([C@H](C)CO)C(=O)c2cc(NC(=O)Nc3ccc4c(c3)OCO4)ccc2O[C@@H]1CN(C)Cc1ccc(Oc2ccccc2)cc1	-0.22	-12	62*
COc1cccc(S(=O)(=O)N(C)C[C@@H]2Oc3ncc(C#Cc4ccc(C(F)(F)F)cc4)cc3C(=O)N([C@H](C)CO)C[C@@H]2C)c1	0.71	.	89*
C[C@H]1CN([C@@H](C)CO)C(=O)Cc2cc(NC(=O)Nc3ccc(C(F)(F)F)cc3)ccc2O[C@H]1CN(C)Cc1ccccc1	-0.051	-89	70*
C[C@H]1CN([C@@H](C)CO)C(=O)c2cccc(NC(=O)Nc3ccc(C(F)(F)F)cc3)c2O[C@H]1CN(C)C(=O)Nc1ccccc1	0.26	-84	13
Cc1noc(C)c1S(=O)(=O)Nc1ccc2c(c1)C(=O)N([C@@H](C)CO)C[C@@H](C)[C@H](CN(C)Cc1ccc(C(F)(F)F)cc1)O2	-0.4	-18	28
CC(C)CC1NC(=O)C(CC(C)C)N(O[C@@H]2O[C@H](COC(=O)CCC(=O)O)[C@@H](O)[C@H](O)[C@H]2O)C1=O (stereo partly specified)	4.9*	.	.
C[C@@H]1CN([C@H](C)CO)C(=O)Cc2cc(NS(=O)(=O)c3ccc(Cl)cc3)ccc2O[C@H]1CN(C)Cc1ccccc1	0.17	-2	73*
Cc1ccc(S(=O)(=O)N(C)C[C@H]2Oc3ccc(NS(=O)(=O)c4ccc(Cl)cc4)cc3C(=O)N([C@@H](C)CO)C[C@@H]2C)cc1	-0.23	4	8
C[C@H]1CN([C@@H](C)CO)C(=O)Cc2cc(NC(=O)Nc3cccc4ccccc34)ccc2O[C@H]1CN(C)Cc1ccc(-c2ccccc2)cc1	0.14	-45	4
CCCC(=O)NCc1ccccc1	-0.52	.	.
COc1ccc(NC(=O)Nc2ccc3c(c2)C(=O)N([C@H](C)CO)C[C@H](C)[C@H](CN(C)S(=O)(=O)c2ccc(F)cc2)O3)cc1	10*	-1	6
C[C@@H]1CN([C@@H](C)CO)C(=O)Cc2cc(NC(=O)Nc3cccc4ccccc34)ccc2O[C@@H]1CN(C)Cc1ccc(C(F)(F)F)cc1	-9.1	-23	91*
C[C@@H]1CN([C@@H](C)CO)C(=O)c2cccc(NC(=O)CCCCCC(=O)Nc3ccccc3N)c2O[C@H]1CN(C)Cc1ccc2c(c1)OCO2	-0.36	25	59*
CN(C)C(=O)COc1cc2oc(=O)c3c(c2cc1Cl)CCC3	-0.29	.	.
C[C@@H]1CN([C@@H](C)CO)C(=O)c2cc(NS(=O)(=O)c3ccccc3)ccc2O[C@@H]1CN(C)Cc1ccc(-c2ccccc2)cc1	0.2	-59	27
C[C@H](CO)N1C[C@H](C)[C@H](CN(C)S(=O)(=O)c2ccccc2)OCc2cnnn2CCCC1=O	-0.37	.	-11
C[C@@H]1CCCCO[C@@H](CN(C)CC2CCCCC2)[C@@H](C)CN([C@H](C)CO)C(=O)c2cc(NC(=O)Nc3ccc(F)cc3)ccc2O1	0.072	-15	71*
C[C@@H]1CN([C@H](C)CO)C(=O)Cc2cc(NC(=O)Nc3ccc4c(c3)OCO4)ccc2O[C@H]1CN(C)Cc1ccccc1	-0.016	-8	-15
C[C@H]1CN([C@@H](C)CO)C(=O)Cc2cc(NC(=O)Nc3ccc(C(F)(F)F)cc3)ccc2O[C@H]1CN(C)Cc1ccncc1	0.12	-1	68*
C[C@@H]1CN([C@H](C)CO)C(=O)Cc2cc(NC(=O)Nc3ccc(F)cc3)ccc2O[C@H]1CN(C)Cc1ccc(C(=O)Nc2ccccc2N)cc1	-0.17	1	33
COCCOC(=O)N1C(=O)[C@@]2(c3cc(C#Cc4ccc(OC)cc4)ccc31)[C@H](C(N)=O)[C@H]1C(=O)O[C@H](c3ccccc3)[C@H](c3ccccc3)N1[C@@H]2c1ccc(OCCO)cc1	-0.32	.	.
Cc1c(C)c(C)c(S(=O)(=O)NC(C)(C)C)c(C)c1C	0.44	.	.
Cc1oc2c(c1C(=O)NCCCn1ccnc1)C(=O)c1ccccc1C2=O	0.22	.	.
C[C@@H]1CCCCO[C@@H](CN(C)C(=O)Nc2ccccc2)[C@@H](C)CN([C@H](C)CO)C(=O)c2cc(NC(=O)Cc3ccccc3)ccc2O1	0.17	14	-6
C[C@@H]1CCCCO[C@@H](CN(C)Cc2ccc(C(=O)Nc3ccccc3N)cc2)[C@@H](C)CN([C@H](C)CO)C(=O)c2cc(NC(=O)Nc3ccc(C(F)(F)F)cc3)ccc2O1	-0.27	-45	81*
SMILES	YB-1 expression	INS-1E rescue	T cruzi HTS
C(=N/n1cnnc1)/c1cccc2c1OCCCO2	-0.43	.	.
COCCC(=O)C1=CSC2=C(C(=O)CC(C)(C)C2)C1c1ccncc1 (stereo unspecified)	-0.55	.	.
CCc1cc(C(c2ccc(Cl)cc2)N2CCN(CCO)CC2)c(NC(=O)c2ccccc2)s1 (stereo unspecified)	-0.18	.	.
C[C@H]1CN([C@@H](C)CO)C(=O)Cc2cc(NC(=O)Cc3cn(C)c4ccccc34)ccc2O[C@H]1CN(C)Cc1ccc2c(c1)OCO2	0.3	-9	-2
COc1ccc(-c2coc3c(CC=C(C)C)c(O)c(OC)cc3c2=O)cc1	0.32	.	.
Cc1noc(C)c1NC(=O)Nc1ccc2c(c1)CC(=O)N([C@H](C)CO)C[C@@H](C)[C@@H](CN(C)Cc1ccc(C(=O)Nc3ccccc3N)cc1)O2	-0.39	-14	-5
[N-]=[N+]=NCc1ccccc1C[C@]1(C(=O)NCC(O)CO)N=C(c2ccc(OCCCO)cc2)O[C@H]1c1ccccc1 (stereo partly specified)	0.6	.	.
CCCCCCCCCC(O)CC(O)CC(O)CC1CC=CC(=O)O1 (stereo unspecified)	-0.088	.	.
C[C@H](CO)N1C[C@H](C)[C@H](CN(C)S(=O)(=O)c2ccc(Cl)cc2)Oc2ccc(NC(=O)Cc3cn(C)c4ccccc34)cc2C1=O	-0.0039	-9	50
Cc1ccc(S(=O)(=O)N(C)C[C@H]2Oc3c(NC(=O)c4nc5ccccc5s4)cccc3C(=O)N([C@@H](C)CO)C[C@H]2C)cc1	-0.65	-17	16
C[C@H](CO)N1C[C@H](C)[C@H](CN(C)Cc2ccc(C(=O)Nc3ccccc3N)cc2)Oc2c(NC(=O)NC3CCCCC3)cccc2C1=O	-0.3	-9	58*
C[C@H]1CN([C@@H](C)CO)C(=O)c2cccc(NC(=O)C3CCCCC3)c2O[C@@H]1CN(C)S(=O)(=O)c1ccccc1	-0.37	2	5
O=C(NO)c1cccc(C(=O)N/N=C/c2ccc(O)c(O)c2O)c1	-0.043	8	61*
CC(CN1CCN(Cc2ccccc2)CC1)N(C(=O)c1ccc(C(C)(C)C)cc1)c1ccccn1 (stereo unspecified)	-0.45	.	.
O=C(O)CC1CCC(CC(O)/C=C\C/C=C\CCCCCO)O1 (stereo unspecified)	1.6	.	.
CC(=O)O[C@@H]1CC2C(C)(C)CCC[C@]2(C)C2CC[C@]3(C)C(=CC(=O)O[C@H]3c3ccoc3)[C@@]21C (stereo partly specified)	0.12	.	.
CC1(C)c2ccccc2N(CCC(N)=O)C12C=Cc1c(ccc3ccccc13)O2 (stereo unspecified)	0.039	.	.
COc1cc(C(C)CC(C)(O)CC(=O)O)oc(=O)c1C (stereo unspecified)	0.16	.	.
Cc1nn(CC(N)=S)c(C)c1Br	-0.19	.	.
C[C@H]1CN([C@@H](C)CO)C(=O)Cc2cc(NC(=O)Nc3cccc4ccccc34)ccc2O[C@H]1CN(C)Cc1ccccc1	-0.11	-19	69*

Compound activity as filed in PubChem.
